Measured values published in ChEMBL document CHEMBL2034815, “Synthesis and evaluation of N(1)-alkylindole-3-ylalkylammonium compounds as nicotinic acetylcholine receptor ligands” (Bioorg Med Chem, 2012).
The source made the active and inactive calls. The calls are words filed in the database; no cut-off is given here.

What was measured:
[1] = Displacement of [3H]epibatidine from alpha3beta4* nAChR in calf adrenal P1 membrane after 90 mins by liquid scintillation counting; assay type: cell membranes, Bos taurus
In short: (§1)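 Rat forebrain P2, calf adrenal P1 or Torpedo californica electroplax P1 membranes (60 µg protein) with 0.5 nM (±)-[3H]epibatidine in HEPES-salt solution (15 mM HEPES, 120 mM NaCl, 5.4 mM KCl, 0.8 mM MgCl2, 1.8 mM CaCl2) at 22 °C. Run in duplicate. Nonspecific binding defined with 300 µM (−)-nicotine. Filtered on PEI-soaked GF/B filters. Ki derived from IC50 by Cheng-Prusoff, Kd 10 pM.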

[2] = Displacement of [3H]epibatidine from alpha4beta2* nAChR in Sprague-Dawley rat brain P2 membrane after 90 mins by liquid scintillation counting; assay type: tissue-based; in short: as §1
[3] = Displacement of [3H]MLA from alpha7* nAChR in Sprague-Dawley rat brain P2 membrane after 180 mins by liquid scintillation counting
[4] = Displacement of [3H]epibatidine from (alpha1)2beta1gammadelta nAChR in electric ray electroplax P1 membrane after 90 mins by liquid scintillation counting; design: species or system Tetronarce californica; in short: as §1
[5] = Displacement of [3H]MLA from alpha7* nAChR in rat brain membrane; assay type: cell membranes
In short: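 Rat brain crude P2 membranes in HEPES-salt solution (15 mM HEPES, 120 mM NaCl, 5.4 mM KCl, 0.8 mM MgCl2, 1.8 mM CaCl2), 22 °C, duplicates. [3H]MLA 2 nM final, 180 min; nonspecific binding with 1 µM MLA. GF/B filtration (1% PEI presoaked), scintillation counting. Nonlinear regression IC50; Ki by Cheng-Prusoff with Kd = 1 nM.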

[6] = species on record: Rattus norvegicus; assay: Displacement of [3H]epibatidine from alpha4beta2* nAChR in Sprague-Dawley rat brain P2 membrane up to 50 uM after 90 mins by liquid scintillation counting; assay type: tissue-based

CCCCCCCCn1cc(CN(C)C)c2ccccc21
Ki [1]: > 10 µM
Ki [2]: > 10 µM
Ki [3]: > 10 µM

CCCCCCCCCCCCn1cc(CC[N+](C)(C)C)c2ccccc21
Ki [1]: > 10 µM
Ki [2]: > 10 µM

CC(C)=CCn1cc(C[N+](C)(C)C)c2ccc(Br)cc21
Ki [1]: > 1 µM
Ki [2]: 0.203 µM
Ki [3]: > 1 µM

CCCCCCCCCCCCn1cc(CCN(C)C)c2ccccc21
Ki [1]: > 10 µM
Ki [2]: > 10 µM

Cn1cc(CC[N+](C)(C)C)c2ccccc21
Ki [1]: 2.01 µM
Ki [2]: > 10 µM
Ki [3]: > 10 µM
Ki [4]: > 10 µM

CCCCCCCCCCCCn1cc(CN(C)C)c2ccccc21
Ki [1]: > 10 µM
Ki [2]: > 10 µM
Ki [3]: > 10 µM

CCCCCCCCn1cc(CCCN(C)C)c2ccccc21
Ki [1]: > 10 µM
Ki [2]: > 10 µM

CC(C)=CCn1cc(CN(C)C)c2ccccc21
Ki [1]: > 10 µM
Ki [2]: > 10 µM

CC(C)=CCn1cc(CN(C)C)c2ccc(Br)cc21
Ki [1]: > 10 µM
Ki [2]: 1.38 µM

CCCCCCCCCCn1cc(CC[N+](C)(C)C)c2ccccc21
Ki [1]: > 10 µM
Ki [2]: > 10 µM

CN1CCC[C@H]1c1cccnc1 [NICOTINE]
Ki [1]: 0.0753 µM
Ki [2]: 0.00085 µM
Ki [3]: 0.129 µM

CCCCCCCCCCn1cc(CCN(C)C)c2ccccc21
Ki [1]: > 10 µM
Ki [2]: > 10 µM

C=CCn1cc(CCN(C)C)c2ccccc21
Ki [1]: 2.85 µM
Ki [2]: > 10 µM
Ki [3]: > 10 µM

CCCCCCCCn1c(C[N+](C)(C)C)cc2ccccc21
Ki [1]: > 10 µM
Ki [2]: > 10 µM
Ki [3]: > 10 µM

CNCCc1cn(CC=C(C)C)c2cc(Br)ccc12 [DEFORMYLFLUSTRABROMINE B]
Ki [1]: > 10 µM
Ki [5]: 17 µM
Ki [2]: > 10 µM
Activity [6]: inactive

CCCCCCCCCCn1cc(C[N+](C)(C)C)c2ccccc21
Ki [1]: > 10 µM
Ki [2]: > 10 µM
Ki [3]: > 10 µM

CC(C)=CCn1cc(CC[N+](C)(C)C)c2ccccc21
Ki [1]: 0.0939 µM
Ki [2]: 0.136 µM
Ki [3]: 0.862 µM
Ki [4]: 2.36 µM

CCCCCCCCCCCCn1cc(CCCN(C)C)c2ccccc21
Ki [1]: > 10 µM
Ki [2]: > 10 µM
Ki [3]: > 10 µM

CNCCc1cn(CC=C(C)C)c2ccccc12
Ki [1]: > 10 µM
Ki [2]: > 10 µM
Ki [3]: > 10 µM

CCCCCCCCCCn1cc(CN(C)C)c2ccccc21
Ki [1]: > 10 µM
Ki [2]: > 10 µM
Ki [3]: > 10 µM

CCCCCCCCn1cc(CCC[N+](C)(C)C)c2ccccc21
Ki [1]: > 10 µM
Ki [2]: 0.243 µM
Ki [3]: > 1 µM

CN(C)CCc1cn(C)c2ccccc12
Ki [1]: 3.68 µM
Ki [2]: > 10 µM

CC(C)=CCn1cc(CC[N+](C)(C)C)c2ccc(Br)cc21
Ki [1]: 5.33 µM
Ki [2]: 0.412 µM
Ki [3]: 1.53 µM
Ki [4]: > 10 µM

CCCCCCCCCCn1cc(CCCN(C)C)c2ccccc21
Ki [1]: > 10 µM
Ki [2]: > 10 µM
Ki [3]: > 10 µM

CCCCCCCCCCCCn1cc(CCC[N+](C)(C)C)c2ccccc21
Ki [1]: > 10 µM
Ki [2]: > 10 µM
Ki [3]: > 10 µM

CCCCCCCCCCn1cc(CCC[N+](C)(C)C)c2ccccc21
Ki [1]: > 10 µM
Ki [2]: > 10 µM
Ki [3]: > 10 µM

C=CCn1cc(CCNC)c2ccccc21
Ki [1]: > 10 µM
Ki [2]: > 10 µM

CC(C)=CCn1cc(C[N+](C)(C)C)c2ccccc21
Ki [1]: > 10 µM
Ki [2]: 0.435 µM
Ki [3]: > 10 µM

C=CCn1cc(CC[N+](C)(C)C)c2ccccc21
Ki [1]: 0.365 µM
Ki [2]: 0.517 µM
Ki [3]: 6.8 µM
Ki [4]: > 10 µM

CC(C)=CCn1cc(CCN(C)C)c2ccccc21
Ki [1]: 1.82 µM
Ki [2]: > 10 µM
Ki [3]: > 10 µM

CCCCCCCCn1cc(CC[N+](C)(C)C)c2ccccc21
Ki [1]: > 10 µM
Ki [2]: 0.527 µM

CNCCc1cn(C)c2ccccc12
Ki [1]: > 10 µM
Ki [2]: > 10 µM

CCCCCCCCn1c(CN(C)C)cc2ccccc21
Ki [1]: > 10 µM
Ki [2]: > 10 µM
Ki [3]: > 10 µM

CC(C)=CCn1cc(CC[N+]2(C)CCCC2)c2ccccc21
Ki [2]: > 10 µM

CCCCCCCCn1cc(CCN(C)C)c2ccccc21
Ki [1]: > 10 µM
Ki [2]: > 10 µM
Ki [3]: > 10 µM
Ki [4]: > 10 µM

CCCCCCCCn1cc(C[N+](C)(C)C)c2ccccc21
Ki [1]: 3.4 µM
Ki [2]: 0.706 µM
Ki [3]: > 5 µM

CCCCCCCCCCCCn1cc(C[N+](C)(C)C)c2ccccc21
Ki [1]: > 10 µM
Ki [2]: > 10 µM
Ki [3]: > 10 µM
